In BindingDB's records for doi:10.1016/j.bmcl.2013.01.031 (Birla Institute of Technology, 2013):

Biological target: O-acetylserine sulfhydrylase (Mycobacterium tuberculosis (strain ATCC 25618 / H37Rv), UniProt P9WP55)
Assay: Inhibition of Mycobacterium tuberculosis CysK1 using O-acetyl-L-serine as substrate assessed as L-cycteine formation after 5 mins by spectrophotometric analysis
Method in brief: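 Dose–response: serial 1:3 dilutions prepared in 50% DMSO (final DMSO 5%). Final mix was 100 mM MOPS pH 7.0, 2 mM O-acetyl-L-serine, […] CysK1, preincubated 5 min at room temperature. The reaction was started with sodium sulphide (final 1 mM). Aliquots taken at time intervals were assayed for L-cysteine by acid-ninhydrin. Specific activity vs concentration was fitted to a sigmoid for IC50.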

Q: For `O=C1Nc2c(c(=O)nc3sc([N+](=O)[O-])cn23)C(c2ccccc2C(F)(F)F)N1` (configuration not stated), which IC50 is on record?
A: 17.7 µM

Q: How did the IC50 turn out when `Cc1ccccc1C1NC(=S)Nc2c1c(=O)nc1sc([N+](=O)[O-])cn21` (configuration not stated) was run?
A: 17.7 µM
